Measured values as given in ChEMBL document CHEMBL1649304, “Efficacy of posaconazole as treatment and prophylaxis against Fusarium solani” (Antimicrob Agents Chemother, 2010).
≈ marks a conversion by molar mass, not a printed value. Calls of active or inactive are those of the source. The rule behind the calls is not given here.

Assays:
Fusarium solani [1] = experiment: Antifungal activity against inoculum range 6.5 x 10^5 to 6.8 x 10^5 conidia/animal Fusarium solani infected in ICR mouse assessed as rate of survival at 12.5 mg/kg, po BID treated after 12 hrs of inoculation; assay type: functional, organism-based; parameters: dose 12.5 mg/kg
Summary of the method: (§1)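 Neutropenic ICR mice (5-fluorouracil 150 mg/kg i.v., day −1) were infected i.v. with F. solani 95-2478 conidia. Posaconazole oral suspension was gavaged BID starting 12 h postinoculation and continued to day 9, then mice were followed off therapy to day 15. Moribund mice were euthanized and death was recorded the next day. Median and percent survival come from Kaplan-Meier curves versus untreated controls.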

Fusarium solani [2] = experiment: Antifungal activity against inoculum of 1x10^5 conidia/ml Fusarium solani isolate 95-2478 after 24 hrs by XTT assay; assay type: functional, organism-based; details: isolate 95-2478, 24 h
Summary of the method: (§2)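 Isolate 95-2478 conidia were grown 10 days at 37°C on potato dextrose agar. They were exposed in microtiter trays to posaconazole (DMSO stock; final 0 to 8 μg/ml) in RPMI with 2% glucose and 0.165 M MOPS, pH 7.0. Incubation ran 24 or 48 h, and XTT reduction was read at 492 nm in triplicate. Absorbance was expressed as percent of growth control, and IC50/IC90 came from a four-parameter inhibitory sigmoid fit.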

Fusarium solani [3] = experiment: Antifungal activity against low - inoculum 7.5 x 10^4 conidia/ml Fusarium solani infected in ICR mouse assessed as rate of survival at 6.25 mg/kg, po BID treated 2 days prior of infection; assay type: functional, organism-based; parameters: dose 6.25 mg/kg
Summary of the method: (§3)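 Dosing began 2 days before i.v. F. solani 95-2478 challenge in ICR mice made neutropenic with 5-fluorouracil (150 mg/kg i.v., day −1). Posaconazole oral suspension was gavaged BID through day 9, with observation off drug until day 15, n ≥10 per regimen. Moribund animals were euthanized and scored dead the next day. Kaplan-Meier median survival was compared with untreated controls.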

Fusarium solani [4] = experiment: Antifungal activity against high inoculum 2.9 x 10^6 conidia/animal Fusarium solani infected in ICR mouse assessed as bacterial count in kidney tissue at 50 mg/kg, po BID treated after 12 hrs of inoculation; assay type: functional
Summary of the method: (§4)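 Outbred ICR mice were made neutropenic with 5-fluorouracil 150 mg/kg i.v. 1 day before i.v. infection with F. solani isolate 95-2478 conidia (0.2 ml). Posaconazole oral suspension was given by gavage BID from 12 h after inoculation until day 9. Kidneys from moribund animals were homogenized and plated on potato dextrose agar, and CFU/g was counted after 48 h. Group medians were compared with untreated controls by Mann-Whitney.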

Fusarium solani [5] = experiment: Antifungal activity against high inoculum 2.9 x 10^6 conidia/animal Fusarium solani infected in ICR mouse assessed as rate of survival at 6.25 mg/kg, po BID treated after 12 hrs of inoculation; assay type: functional, organism-based; parameters: dose 6.25 mg/kg; summary of the method: as §1
Fusarium solani [6] = experiment: Antifungal activity against inoculum range 6.5 x 10^5 to 6.8 x 10^5 conidia/animal Fusarium solani infected in ICR mouse assessed as bacterial count in kidney tissue at 6.25 mg/kg, po BID treated after 12 hrs of inoculation; assay type: functional; summary of the method: as §4
Fusarium solani [7] = experiment: Antifungal activity against low - inoculum 7.5 x 10^4 conidia/ml Fusarium solani infected in ICR mouse assessed as bacterial count in kidney tissue at 25 mg/kg, po BID treated 2 days prior of infection; assay type: functional
Summary of the method: (§5)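 Prophylaxis model: posaconazole oral suspension was given by gavage BID starting 2 days before i.v. conidial challenge and continued to day 9. ICR mice were made neutropenic with 5-fluorouracil 150 mg/kg i.v. 1 day pre-inoculation, with n ≥10 per regimen. Kidneys were homogenized and plated on potato dextrose agar, and CFU/g was read after 48 h. Results were compared with untreated controls by Mann-Whitney.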

Fusarium solani [8] = experiment: Antifungal activity against high inoculum 2.9 x 10^6 conidia/animal Fusarium solani infected in ICR mouse assessed as rate of survival at 12.5 mg/kg, po BID treated after 12 hrs of inoculation; assay type: functional, organism-based; parameters: dose 12.5 mg/kg; summary of the method: as §1
Fusarium solani [9] = experiment: Antifungal activity against high inoculum 2.9 x 10^6 conidia/animal Fusarium solani infected in ICR mouse assessed as rate of survival at 50 mg/kg, po BID treated after 12 hrs of inoculation; assay type: functional, organism-based; parameters: dose 50 mg/kg; summary of the method: as §1
Fusarium solani [10] = experiment: Antifungal activity against mid- inoculum 6.5 x 10^5 conidia/ml Fusarium solani infected in ICR mouse assessed as rate of survival at 6.25 mg/kg, po BID treated 2 days prior of infection; assay type: functional, organism-based; parameters: dose 6.25 mg/kg; summary of the method: as §3
Fusarium solani [11] = experiment: Antifungal activity against high inoculum 2.9 x 10^6 conidia/animal Fusarium solani infected in ICR mouse assessed as bacterial count in kidney tissue at 6.25 mg/kg, po BID treated after 12 hrs of inoculation; assay type: functional; summary of the method: as §4
Fusarium solani [12] = experiment: Antifungal activity against mid- inoculum 6.5 x 10^5 conidia/ml Fusarium solani infected in ICR mouse assessed as bacterial count in kidney tissue at 12.5 mg/kg, po BID treated 2 days prior of infection; assay type: functional; summary of the method: as §5
[13] = Drug concentration in uninfected nonimmunosppressed ICR mouse serum at 50 mg/kg, po BID after 4 hrs; assay type: ADME, organism-based; parameters: dose 50 mg/kg, route oral; details: read-out: Drug uptake
Summary of the method: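 Uninfected, nonimmunosuppressed mice received 5 oral-gavage BID doses, and serum was taken 4 h after the last dose. Serum (100 μl, duplicate) was placed in wells cut in potato dextrose agar seeded with Candida kefyr ATCC 66028 at 1 × 10^4 cells/ml. Inhibition zones were measured after 48 h, and concentration was interpolated from a standard curve.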

Fusarium solani [14] = experiment: Antifungal activity against inoculum of 1x10^5 conidia/ml Fusarium solani isolate 95-2478 after 48 hrs by XTT assay; assay type: functional, organism-based; details: isolate 95-2478, 48 h; summary of the method: as §2
Fusarium solani [15] = experiment: Antifungal activity against high inoculum 2.9 x 10^6 conidia/animal Fusarium solani infected in ICR mouse assessed as bacterial count in kidney tissue at 12.5 mg/kg, po BID treated after 12 hrs of inoculation; assay type: functional; summary of the method: as §4
Fusarium solani [16] = experiment: Antifungal activity against inoculum range 7.7 x 10^4 to 7.8 x 10^4 conidia/animal Fusarium solani infected in ICR mouse assessed as rate of survival at 6.25 mg/kg, po BID treated after 12 hrs of inoculation; assay type: functional, organism-based; parameters: dose 6.25 mg/kg; summary of the method: as §1
Fusarium solani [17] = experiment: Antifungal activity against low - inoculum 7.5 x 10^4 conidia/ml Fusarium solani infected in ICR mouse assessed as rate of survival at 25 mg/kg, po BID treated 2 days prior of infection; assay type: functional, organism-based; parameters: dose 25 mg/kg; summary of the method: as §3
Fusarium solani [18] = experiment: Antifungal activity against mid- inoculum 6.5 x 10^5 conidia/ml Fusarium solani infected in ICR mouse assessed as rate of survival at 50 mg/kg, po BID treated 2 days prior of infection; assay type: functional, organism-based; parameters: dose 50 mg/kg; summary of the method: as §3
Fusarium solani [19] = experiment: Antifungal activity against low - inoculum 7.5 x 10^4 conidia/ml Fusarium solani infected in ICR mouse assessed as bacterial count in kidney tissue at 6.25 mg/kg, po BID treated 2 days prior of infection; assay type: functional; summary of the method: as §5
Fusarium solani [20] = experiment: Antifungal activity against inoculum range 7.7 x 10^4 to 7.8 x 10^4 conidia/animal Fusarium solani infected in ICR mouse assessed as rate of survival at 50 mg/kg, po BID treated after 12 hrs of inoculation; assay type: functional, organism-based; parameters: dose 50 mg/kg; summary of the method: as §1
Fusarium solani [21] = experiment: Antifungal activity against low - inoculum 7.5 x 10^4 conidia/ml Fusarium solani infected in ICR mouse assessed as bacterial count in kidney tissue at 12.5 mg/kg, po BID treated 2 days prior of infection; assay type: functional; summary of the method: as §5
Fusarium solani [22] = experiment: Antifungal activity against inoculum range 7.7 x 10^4 to 7.8 x 10^4 conidia/animal Fusarium solani infected in ICR mouse assessed as rate of survival at 25 mg/kg, po BID treated after 12 hrs of inoculation; assay type: functional, organism-based; parameters: dose 25 mg/kg; summary of the method: as §1
Fusarium solani [23] = experiment: Antifungal activity against mid- inoculum 6.5 x 10^5 conidia/ml Fusarium solani infected in ICR mouse assessed as bacterial count in kidney tissue at 6.25 mg/kg, po BID treated 2 days prior of infection; assay type: functional; summary of the method: as §5

Compound: CC[C@@H]([C@H](C)O)n1ncn(-c2ccc(N3CCN(c4ccc(OC[C@@H]5CO[C@@](Cn6cncn6)(c6ccc(F)cc6F)C5)cc4)CC3)cc2)c1=O [POSACONAZOLE]
- Activity (Fusarium solani [1]): Active
- IC90 (Fusarium solani [2]): 7.2 µg/mL (≈ 10.3 µM)
- IC90 (Fusarium solani [2]; read-out: IC90): > 8 µg/mL
- Activity (Fusarium solani [3]): Active
- log10CFU/g (Fusarium solani [4]): 5.2
- Activity (Fusarium solani [5]): Active
- log10CFU/g (Fusarium solani [6]): 6
- log10CFU/g (Fusarium solani [7]): 4.5
- Activity (Fusarium solani [8]): Active
- Activity (Fusarium solani [9]): Active
- Activity (Fusarium solani [10]): Active
- log10CFU/g (Fusarium solani [11]): 5.6
- log10CFU/g (Fusarium solani [12]): 5.5
- concentration at 4 h [13]: 5300 ng/mL
- IC50 (Fusarium solani [14]): > 8 µg/mL
- IC90 (Fusarium solani [14]): > 8 µg/mL
- log10CFU/g (Fusarium solani [15]): 5.3
- Activity (Fusarium solani [16]): Active
- Activity (Fusarium solani [17]): Active
- Activity (Fusarium solani [18]): Active
- log10CFU/g (Fusarium solani [19]): 2.8
- Activity (Fusarium solani [20]): Active
- log10CFU/g (Fusarium solani [21]): 4.4
- Activity (Fusarium solani [22]): Active
- log10CFU/g (Fusarium solani [23]): 5.6
